A short description of data set [1]: In vivo PROTAC activity at CRBN/SMARCA2 in female athymic nude mouse xenografted with human HCC515 cells harboring SMARCA4 mutant assessed as SMARCA2 degradation at 5 mg/kg, po administered once daily via gavage for 19 days by Western blotting analysis relative to control. In kind it is functional. Conditions: time 19 day. In outline: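 Female nude mice aged 6–8 weeks carried subcutaneous flank xenografts in PBS/Matrigel 1:1: H2023 at 10 × 10^6 cells or HCC515 at 5 × 10^6 cells. Randomised below 200 mm3. 5 mg/kg or vehicle given by oral gavage once daily for 19 days in 0.5% methylcellulose with Tween-80 (0.2% for H2023, 1% for HCC515). Tumours collected 24 h after dosing. SMARCA2 measured by Western blot against β-actin, relative to vehicle.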

The nature of data set [2]: Drug metabolism in mouse liver microsomes assessed as N-dealkylation mediated 2-(6-amino-5-(4-(3-fluoro-4-(piperazin-1-yl)benzyl)piperazin-1-yl)pyridazin-3-yl)phenol metabolite formation at 10 uM incubated for 60 mins by LC-UV-HRMS analysis. The following applies: 1 h. In kind it is ADME, Microsome. The procedure, abridged: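 Compound at 10 μM incubated with mouse liver microsomes at 37 °C for 60 min. Metabolites detected by LC-UV-HRMS, structures proposed from MS and MS2 data, and each metabolite given as a percentage.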
(Liver microsomes are vesicles of endoplasmic reticulum, rich in cytochrome P450 enzymes.)

Data set [3] relates to NCI-H2030. The experiment in a line: Antitumor activity against human NCI-H2030 cells harboring SMARCA4 mutant xenografted in female athymic nude mouse assessed as tumor growth inhibition at 5 mg/kg, po administered once daily via gavage for 17 days relative to control. Type of data set: functional. Conditions: NCI-H2030, 408 h, time 17 day, read-out: TGI. The procedure, abridged: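 10 × 10^6 H2030 cells in PBS:Matrigel 1:1, 200 μL, injected subcutaneously into flanks of 6–8-week-old females. Randomized at mean tumor volume <200 mm3. Oral gavage once daily in 10% DMSO, 40% PEG300, 1% Tween-80, 49% saline. Caliper tumor volume and body weight monitored, mean ± SEM.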
Background: A xenograft is tissue or cells of one species grown in another, often human tumour cells in immunodeficient mice.

Data set [4] concerns the target T1, Protein cereblon/SWI/SNF-related matrix-associated actin-dependent regulator of chromatin subfamily A member 2 (Homo sapiens, UniProt P51531+Q96SW2). The experiment in a line: PROTAC activity at CRBN/SMARCA2 in human H322 cells harboring SMARCA4 mutant assessed as induction of SMARCA2 degradation at 0.1 uM in presence of pomalidomide by immunoblot analysis. In kind it is cell-based. (Immunoblotting shows a protein as a band on a membrane.)

Data set [5] can be described thus: Drug concentration in CRBN I391V mutant mouse plasma at 10 mg/kg, po administered once daily for 3 days and measured at 24 hrs post last dose. Type of data set: ADME, organism-based. Conditions: time 3 day. In outline: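 Oral dosing once daily for 3 days: 5–80 mg/kg in C57BL/6 mice, 10–80 mg/kg in CrbnI391V mice. Euthanized 24 h after last dose. Plasma drug level measured. Spleen SMARCA2 by Western blot against actin loading control, relative to vehicle.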

Data set [6] deals with T1, Protein cereblon/SWI/SNF-related matrix-associated actin-dependent regulator of chromatin subfamily A member 2. As to the kind of experiment: PROTAC activity at CRBN/SMARCA2 in human H322 cells harboring SMARCA4 mutant assessed as induction of SMARCA2 degradation at 1 uM in presence of bortezomib by immunoblot analysis. In kind it is cell-based.
Data set [7] relates to NCI-H2030. The experiment in a line: Inhibition of ERK phosphorylation in human NCI-H2030 cells harboring KRAS G12C mutant/SMARCA4 mutant assessed as reduction in p-ERK level at 1.25 uM incubated for 72 hrs in presence of sotorasib by Western blotting analysis. Type of data set: cell-based.
Data set [8] in a line: In vivo PROTAC activity at CRBN I391V mutant/SMARCA2 in mouse assessed as SMARCA2 degradation in spleen at 80 mg/kg, po administered once daily for 3 days and measured at 24 hrs post last dose by Western blotting analysis relative to control. Type of data set: functional. Conditions: time 3 day. In outline: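 CrbnI391V mice given 10, 20, 40 or 80 mg/kg or vehicle orally once daily for 3 days. Euthanised 24 h after the last dose. Spleen SMARCA2 measured by Western blot with actin as loading control, relative to vehicle. Plasma drug level measured at the same time.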

A short description of data set [9]: Antitumor activity against human NCI-H1568 cells harboring SMARCA4 mutant xenografted in female athymic nude mouse assessed as tumor growth inhibition at 40 mg/kg, po administered once daily via gavage for 13 days relative to control. Type of data set: functional. Conditions: NCI-H1568, 312 h, time 13 day, read-out: TGI. The procedure, abridged:
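Cells (H1568 2 × 10^6, H2023 10 × 10^6, HCC515 5 × 10^6) in PBS:Matrigel 1:1, 200 μL, injected subcutaneously into flanks of 6–8-week-old females. Randomized at mean tumor volume 60 mm3 (H1568) or <200 mm3 (others). Dosed in 0.5% methylcellulose + 0.2–1% Tween-80, sonicated on ice. Caliper tumor volume and body weight tracked, mean ± SEM.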

Data set [10] can be described thus: Toxicity in immunocompromised mouse xenografted with human NCI-H1568 cells assessed as change in body weight at 80 mg/kg, administered once daily for 21 days. In kind it is organism-based. The following applies: in vivo, 504 h, time 21 day.

Structures are written as SMILES. Activity calls are given as the source filed them. The calls are words filed in the database; no cut-off is given here.

As to `Nc1nnc(-c2ccccc2O)cc1N1CCN(Cc2ccc(N3CCN(CCOc4cccc5c4C(=O)N(C4CCC(=O)NC4=O)C5=O)CC3)c(F)c2)CC1` (stereo not given), the Activity in data set [1] came out at 96%. In addition, in data set [2], the Drug metabolism result is recorded as “metabolite_detected”. In data set [3], the inhibition in vivo at 5 mg/kg was 93.4%. The outcome in data set [4] was inactive.
The molecule `Nc1nnc(-c2ccccc2O)cc1N1CCN(Cc2ccc(N3CCC(CN4CCN(c5ccc6c(c5)C(=O)N(C5CCC(=O)NC5=O)C6=O)CC4)CC3)c(F)c2)CC1` (stereo not given) had a concentration at 72 h in data set [5] of 1000 nM. Further, the outcome in [6] was inactive. The inhibition entry in [7] was “Active”. The Activity was 81% in data set [8] and “Non-toxic” in [10]. Besides, in data set [9], the inhibition in vivo at 40 mg/kg is 27.6%.

For the origin of these results see ChEMBL document CHEMBL6134900 (J Med Chem, 2025).
